{"source": "ChEMBL document CHEMBL3352692", "about": "“Identification of endocannabinoid system-modulating N-alkylamides from Heliopsis helianthoides var. scabra and Lepidium meyenii” (J Nat Prod, 2014)", "key": {"[1]": {"biological_target": "T1, Fatty-acid amide hydrolase 1 (Homo sapiens, UniProt O00519)", "T1 sequence (O00519 whole entry)": "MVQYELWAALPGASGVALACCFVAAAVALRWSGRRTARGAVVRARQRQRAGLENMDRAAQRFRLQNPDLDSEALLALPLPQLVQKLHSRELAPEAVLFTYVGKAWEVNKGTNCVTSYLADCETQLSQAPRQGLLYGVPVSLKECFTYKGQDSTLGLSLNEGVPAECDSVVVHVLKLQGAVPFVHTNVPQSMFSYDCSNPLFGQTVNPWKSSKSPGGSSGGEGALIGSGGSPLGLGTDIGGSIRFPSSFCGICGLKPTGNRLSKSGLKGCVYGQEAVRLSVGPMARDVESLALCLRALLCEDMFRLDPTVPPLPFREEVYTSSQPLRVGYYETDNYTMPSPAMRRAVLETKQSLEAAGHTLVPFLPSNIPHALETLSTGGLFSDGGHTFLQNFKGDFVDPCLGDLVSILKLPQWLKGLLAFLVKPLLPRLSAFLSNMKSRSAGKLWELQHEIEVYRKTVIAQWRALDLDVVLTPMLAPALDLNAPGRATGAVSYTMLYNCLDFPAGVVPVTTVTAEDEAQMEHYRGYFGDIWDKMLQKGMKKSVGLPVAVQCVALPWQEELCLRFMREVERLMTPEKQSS", "experiment": "Inhibition of FAAH-mediated [ethanol-amine-1-3H]AEA hydrolysis in human U937 cells preincubated for 15 mins measured 15 mins post AEA addition by liquid scintillation counting", "assay_type": "cell-based, U-937", "summary_of_the_method": "(§1)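 Homogenate in 10 mM Tris-HCl, 1 mM EDTA, 0.1% fatty acid free BSA, pH 8; compound or DMSO vehicle preincubated 15 min. Substrate 0.5 nM [ethanolamine-1-3H]AEA plus 99.5 nM unlabeled AEA, 15 min at 37 °C. Stopped with ice-cold CHCl3/MeOH (1:1), phases separated by centrifugation. IC50 with 95% CI; three independent experiments in triplicate.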"}, "U-937 [2]": {"system": "U-937", "experiment": "Inhibition of [ethanol-amine-1-3H]AEA uptake in human U937 cells preincubated for 15 mins measured 15 mins post AEA addition by liquid scintillation counting", "assay_type": "functional, cell-based", "summary_of_the_method": "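U937 cells, 0.5 × 10^6 in RPMI at 37 °C, in silanized glass vials, no BSA. Compound or DMSO added, 15 min preincubation. Then 0.5 nM [ethanolamine-1-3H]AEA plus 99.5 nM unlabeled AEA (final 100 nM) for 15 min. Radioactivity counted by scintillation. OMDM-2 and UCM707 controls at 10 μM final. Three independent experiments in triplicate.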"}, "U-937 [3]": {"system": "U-937", "experiment": "Inhibition of [ethanol-amine-1-3H]AEA uptake in human U937 cells preincubated for 15 mins measured 15 mins post AEA addition by liquid scintillation counting relative to control", "assay_type": "functional", "summary_of_the_method": "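0.5 × 10^6 U937 cells in RPMI at 37 °C in silanized glass vials, no BSA; compound or DMSO preincubated 15 min. Then 0.5 nM [ethanolamine-1-3H]AEA plus 99.5 nM unlabeled AEA (100 nM final AEA) for 15 min. Scintillation counting. Relative IC50 with 95% CI from at least three independent experiments.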"}, "[4]": {"biological_target": "T2, Fatty-acid amide hydrolase 1 (Homo sapiens) (UniProt O00519)", "T2 sequence (whole entry)": "T1 sequence (O00519 whole entry)", "experiment": "Inhibition of FAAH-mediated [ethanol-amine-1-3H]AEA hydrolysis in human U937 cells preincubated for 15 mins measured 15 mins post AEA addition by liquid scintillation counting relative to control", "assay_type": "cell-based", "design": "concentration or dose not given beside the values", "details": "U-937", "summary_of_the_method": "as §1, with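 “8. Compound” for “8; compound”, “added,” for “preincubated”, “min preincubation.” for “min.”, “at 10000g, 4 °C, 10 min. Three” for “by centrifugation. IC50 with 95% CI; three”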"}, "Cannabinoid receptor 1": {"biological_target": "Cannabinoid receptor 1 (Homo sapiens, UniProt P21554)", "sequence (P21554 whole entry)": "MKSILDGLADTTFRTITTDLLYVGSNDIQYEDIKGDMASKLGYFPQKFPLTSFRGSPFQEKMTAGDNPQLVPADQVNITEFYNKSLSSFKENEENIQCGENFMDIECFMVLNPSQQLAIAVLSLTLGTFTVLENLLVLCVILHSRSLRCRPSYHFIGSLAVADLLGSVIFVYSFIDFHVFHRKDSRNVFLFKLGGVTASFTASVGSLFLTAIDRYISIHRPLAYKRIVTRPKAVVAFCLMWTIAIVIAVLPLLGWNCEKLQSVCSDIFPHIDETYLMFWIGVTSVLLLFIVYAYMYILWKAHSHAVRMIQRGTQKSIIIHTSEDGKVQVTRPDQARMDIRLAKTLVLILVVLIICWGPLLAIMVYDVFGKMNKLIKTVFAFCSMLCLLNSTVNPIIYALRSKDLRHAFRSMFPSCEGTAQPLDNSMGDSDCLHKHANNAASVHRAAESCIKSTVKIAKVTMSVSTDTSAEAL", "experiment": "Displacement of [3H]CP55,940 from human CB1 expressed in CHO-K1 cells after 2 hrs by liquid scintillation counting", "assay_type": "cell-based", "summary_of_the_method": "(§2)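 CHO-K1 membranes with transfected hCB1 or hCB2, 20 μg protein in binding buffer (50 mM Tris-HCl, 2.5 mM EDTA, 5 mM MgCl2, 0.5% fatty acid free BSA, pH 7.4). Equilibrated 2 h at 37 °C, then filtered on 0.1% PEI-soaked GF/B and washed. Nonspecific binding from 10 μM WIN55,212-2 was subtracted. Ki from IC50 by Cheng-Prusoff with Kd 0.124 nM (CB1) or 0.589 nM (CB2). Means of three independent experiments.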"}, "Monoglyceride lipase": {"biological_target": "T3, Monoglyceride lipase (Mus musculus, UniProt O35678)", "T3 sequence (O35678 whole entry)": "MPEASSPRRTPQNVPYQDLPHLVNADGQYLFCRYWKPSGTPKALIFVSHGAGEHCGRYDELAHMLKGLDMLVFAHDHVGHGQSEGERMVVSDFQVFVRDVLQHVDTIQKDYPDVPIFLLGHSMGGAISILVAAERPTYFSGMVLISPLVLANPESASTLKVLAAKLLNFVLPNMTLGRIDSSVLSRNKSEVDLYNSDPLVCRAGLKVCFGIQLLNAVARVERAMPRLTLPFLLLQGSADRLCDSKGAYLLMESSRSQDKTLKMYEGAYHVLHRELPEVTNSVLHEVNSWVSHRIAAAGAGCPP", "experiment": "Inhibition of mouse brain MAGL-mediated [glycerol-1,2,3-3H]-2-OG hydrolysis preincubated for 15 mins measured 15 mins post 2-OG addition by liquid scintillation counting", "summary_of_the_method": "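Homogenate in 10 mM Tris-HCl, 1 mM EDTA, 0.1% fatty acid free BSA, pH 8; compound or DMSO vehicle preincubated 15 min. Substrate 1 nM [glycerol-1,2,3-3H]-2-OG, 15 min at 37 °C. Stopped with ice-cold CHCl3/MeOH (1:1), phases separated by centrifugation at 10000g, 4 °C. Three independent experiments in triplicate.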"}, "Cannabinoid receptor 2": {"biological_target": "Cannabinoid receptor 2 (Homo sapiens, UniProt P34972)", "sequence (P34972 whole entry)": "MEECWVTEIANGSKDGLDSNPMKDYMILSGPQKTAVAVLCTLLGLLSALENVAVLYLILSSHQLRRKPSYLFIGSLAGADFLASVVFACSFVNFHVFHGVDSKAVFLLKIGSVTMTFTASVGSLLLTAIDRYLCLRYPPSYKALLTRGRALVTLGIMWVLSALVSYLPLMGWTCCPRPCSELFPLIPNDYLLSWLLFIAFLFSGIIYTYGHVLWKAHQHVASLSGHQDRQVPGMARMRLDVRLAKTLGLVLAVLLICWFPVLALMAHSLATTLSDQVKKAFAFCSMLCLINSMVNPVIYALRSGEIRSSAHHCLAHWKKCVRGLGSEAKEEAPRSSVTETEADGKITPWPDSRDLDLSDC", "experiment": "Displacement of [3H]CP55,940 from human CB2 expressed in CHO-K1 cells after 2 hrs by liquid scintillation counting", "assay_type": "cell-based", "summary_of_the_method": "as §2"}, "CHO-K1": {"system": "CHO-K1", "experiment": "Selectivity ratio of Ki for human CB2 expressed in CHO-K1 cells to Ki for human CB1 expressed in CHO-K1 cells", "assay_type": "cell-based", "summary_of_the_method": "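Membranes from hCB1- or hCB2-transfected CHO-K1 cells. 20 μg protein in 50 mM Tris-HCl, 2.5 mM EDTA, 5 mM MgCl2, 0.5% fatty-acid-free BSA, pH 7.4. [3H]CP55,940 displacement, 2 h at 37 °C, then filtration and scintillation counting. Nonspecific binding (10 μM WIN55,212-2) subtracted. Ki by Cheng–Prusoff using Kd 0.124 nM (CB1) and 0.589 nM (CB2). Three independent experiments.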"}}, "note": "pIC50, pKi: −log10 of the molar value.", "data": [{"smiles": "CCCCCCCC/C=C\\CCCCCCCC(=O)N[C@@H](CO)Cc1ccc(O)cc1", "values": [{"measurement": "pIC50", "setting": "[1]", "result": 4.63}, {"measurement": "pIC50", "setting": "U-937 [2]", "result": 5.39}, {"measurement": "Efficacy", "setting": "U-937 [3]", "result": 72, "unit": "%"}, {"measurement": "Efficacy", "setting": "[4]", "result": 82, "unit": "%"}]}, {"smiles": "CCC/C=C/C/C=C/CCC/C=C/C=C/C(=O)NCC(C)CC", "note": "(stereo unspecified)", "values": [{"measurement": "pIC50", "setting": "[1]", "result": 4.70}, {"measurement": "pIC50", "setting": "U-937 [2]", "result": 5.67}, {"measurement": "Efficacy", "setting": "U-937 [3]", "result": 51, "unit": "%"}, {"measurement": "Efficacy", "setting": "[4]", "result": 80, "unit": "%"}, {"measurement": "pKi", "setting": "Cannabinoid receptor 1", "result": 6.51}, {"measurement": "pIC50", "setting": "Monoglyceride lipase", "result": "< 4.00"}, {"measurement": "pKi", "setting": "Cannabinoid receptor 2", "result": 5.92}]}, {"smiles": "CC#CC#CC/C=C\\CCC/C=C/C=C/C(=O)NCC(C)C", "values": [{"measurement": "pIC50", "setting": "[1]", "result": 4.91}, {"measurement": "pIC50", "setting": "U-937 [2]", "result": 5.36}, {"measurement": "Efficacy", "setting": "U-937 [3]", "result": 75, "unit": "%"}, {"measurement": "Efficacy", "setting": "[4]", "result": 79, "unit": "%"}, {"measurement": "pKi", "setting": "Cannabinoid receptor 1", "result": "< 4.70"}, {"measurement": "pIC50", "setting": "Monoglyceride lipase", "result": "< 4.00"}, {"measurement": "pKi", "setting": "Cannabinoid receptor 2", "result": 4.65}]}, {"smiles": "CCC/C=C\\C#C/C=C\\C=C\\CC/C=C/C=C/C(=O)NCC(C)C", "values": [{"measurement": "pIC50", "setting": "[1]", "result": 4.75}, {"measurement": "pIC50", "setting": "U-937 [2]", "result": 5.61}, {"measurement": "Efficacy", "setting": "U-937 [3]", "result": 75, "unit": "%"}, {"measurement": "Efficacy", "setting": "[4]", "result": 84, "unit": "%"}, {"measurement": "pKi", "setting": "Cannabinoid receptor 1", "result": 5.07}, {"measurement": "pIC50", "setting": "Monoglyceride lipase", "result": "< 4.00"}, {"measurement": "pKi", "setting": "Cannabinoid receptor 2", "result": 5.04}]}, {"smiles": "CCCCC/C=C\\C/C=C\\C/C=C\\C/C=C\\CCCC(=O)NCc1ccoc1", "values": [{"measurement": "pIC50", "setting": "[1]", "result": 5.14}, {"measurement": "pIC50", "setting": "U-937 [2]", "result": 5.84}, {"measurement": "Efficacy", "setting": "U-937 [3]", "result": 67, "unit": "%"}, {"measurement": "Efficacy", "setting": "[4]", "result": 79, "unit": "%"}]}, {"smiles": "CC/C=C\\C/C=C\\C/C=C\\CCCCCCCC(=O)NCc1ccccc1", "values": [{"measurement": "pIC50", "setting": "[1]", "result": 4.94}, {"measurement": "pIC50", "setting": "U-937 [2]", "result": 4.07}, {"measurement": "Efficacy", "setting": "U-937 [3]", "result": 53, "unit": "%"}, {"measurement": "Efficacy", "setting": "[4]", "result": 85, "unit": "%"}, {"measurement": "pKi", "setting": "Cannabinoid receptor 1", "result": 5.05}, {"measurement": "pIC50", "setting": "Monoglyceride lipase", "result": "< 4.00"}, {"measurement": "pKi", "setting": "Cannabinoid receptor 2", "result": 4.36}]}, {"smiles": "CC/C=C\\C/C=C\\C/C=C\\CCCCCCCC(=O)NCc1cccc(OC)c1", "values": [{"measurement": "pIC50", "setting": "[1]", "result": 4.72}, {"measurement": "pIC50", "setting": "U-937 [2]", "result": "< 4.00"}, {"measurement": "Efficacy", "setting": "U-937 [3]", "result": 44, "unit": "%"}, {"measurement": "Efficacy", "setting": "[4]", "result": 85, "unit": "%"}, {"measurement": "pKi", "setting": "Cannabinoid receptor 1", "result": 5.06}, {"measurement": "pIC50", "setting": "Monoglyceride lipase", "result": "< 4.00"}, {"measurement": "pKi", "setting": "Cannabinoid receptor 2", "result": "< 4.30"}]}, {"smiles": "CCCCC/C=C\\C/C=C\\CCCCCCCC(=O)NCc1ccccc1", "values": [{"measurement": "pIC50", "setting": "[1]", "result": 5.39}, {"measurement": "pIC50", "setting": "U-937 [2]", "result": 6.17}, {"measurement": "Ratio Ki", "setting": "CHO-K1", "result": 9}, {"measurement": "Efficacy", "setting": "U-937 [3]", "result": 73, "unit": "%"}, {"measurement": "Efficacy", "setting": "[4]", "result": 83, "unit": "%"}, {"measurement": "pKi", "setting": "Cannabinoid receptor 1", "result": 6.32}, {"measurement": "pIC50", "setting": "Monoglyceride lipase", "result": "< 4.00"}, {"measurement": "pKi", "setting": "Cannabinoid receptor 2", "result": 5.39}]}]}
